Measurements: ChEMBL document CHEMBL5058577, “EUbOPEN Chemogenomics Library 2 (Multiplex)” (2022)

System: U2OS
Experiment: Multiplex assay against U2OS
Assay type: toxicity, cell-based
Conditions: human
Method in brief: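 Four dyes were applied at seeding to live cells: Hoechst33342, BioTracker Green Microtubule Cytoskeleton Dye, MitoTracker Red and Annexin V Alexa Fluor 680. Imaging after compound addition used a CQ1 microscope at 37°C and 5% CO2. CellPathfinder machine-learning gating then sorted cells into Hoechst high-intensity objects or normal cells, normal cells into healthy, pyknosed or fragmented nuclei, and pyknosed cells into mitotic or apoptotic, with tubulin, mitochondrial-mass and membrane-permeability phenotypes given as per cents of healthy-nucleus cells.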

[1] = 12 h, 1 µM, compound concentration 1 uM, replicate 1
[2] = 12 h, 1 µM, compound concentration 1 uM, replicate 2
[3] = 12 h, 10 µM, compound concentration 10 uM, replicate 1
[4] = 12 h, 10 µM, compound concentration 10 uM, replicate 2
[5] = 24 h, 1 µM, compound concentration 1 uM, replicate 1
[6] = 24 h, 1 µM, compound concentration 1 uM, replicate 2
[7] = 24 h, 10 µM, compound concentration 10 uM, replicate 1
[8] = 24 h, 10 µM, compound concentration 10 uM, replicate 2
[9] = 48 h, 1 µM, compound concentration 1 uM, replicate 1
[10] = 48 h, 1 µM, compound concentration 1 uM, replicate 2
[11] = 48 h, 10 µM, compound concentration 10 uM, replicate 1
[12] = 48 h, 10 µM, compound concentration 10 uM, replicate 2

O=C(NCCO)c1cccc(-c2cc(Nc3ccc(OC(F)(F)F)cc3)ncn2)c1
Population Apoptotic (%) [1]: 64%
Population Fragmented Nuclei (%) [1]: 13%
Population Healthy Nuclei (%) [1]: 72%
Population Hoechst High Intensity Objects (%) [1]: 1%
Population Membrane Permeable-Phenotype (%) [1]: 3%
Population Mitochondria Different-Phenotype (%) [1]: 3%
Population Mitotic Cells (%) [1]: 35%
Population Normal (%) [1]: 98%
Population Pyknosed Nuclei (%) [1]: 13%
Population Tubulin-Different-Phenotype (%) [1]: 1%
Total Cell Count [1]: 213
Population Apoptotic (%) [2]: 84%
Population Fragmented Nuclei (%) [2]: 15%
Population Healthy Nuclei (%) [2]: 73%
Population Membrane Permeable-Phenotype (%) [2]: 4%
Population Mitotic Cells (%) [2]: 15%
Population Pyknosed Nuclei (%) [2]: 10%
Population Tubulin-Different-Phenotype (%) [2]: 4%
Total Cell Count [2]: 128
Population Apoptotic (%) [3]: 84%
Population Fragmented Nuclei (%) [3]: 21%
Population Healthy Nuclei (%) [3]: 66%
Population Hoechst High Intensity Objects (%) [3]: 4%
Population Membrane Permeable-Phenotype (%) [3]: 9%
Population Mitochondria Different-Phenotype (%) [3]: 7%
Population Mitotic Cells (%) [3]: 15%
Population Normal (%) [3]: 95%
Population Pyknosed Nuclei (%) [3]: 12%
Population Tubulin-Different-Phenotype (%) [3]: 6%
Total Cell Count [3]: 274
Population Apoptotic (%) [4]: 100%
Population Fragmented Nuclei (%) [4]: 20%
Population Healthy Nuclei (%) [4]: 68%
Population Hoechst High Intensity Objects (%) [4]: 2%
Population Mitochondria Different-Phenotype (%) [4]: 15%
Population Mitotic Cells (%) [4]: 0%
Population Normal (%) [4]: 97%
Population Tubulin-Different-Phenotype (%) [4]: 3%
Total Cell Count [4]: 77
Population Apoptotic (%) [5]: 70%
Population Fragmented Nuclei (%) [5]: 16%
Population Healthy Nuclei (%) [5]: 73%
Population Hoechst High Intensity Objects (%) [5]: 1%
Population Membrane Permeable-Phenotype (%) [5]: 3%
Population Mitochondria Different-Phenotype (%) [5]: 3%
Population Mitotic Cells (%) [5]: 29%
Population Normal (%) [5]: 98%
Population Pyknosed Nuclei (%) [5]: 9%
Population Tubulin-Different-Phenotype (%) [5]: 2%
Total Cell Count [5]: 256
Population Apoptotic (%) [6]: 86%
Population Fragmented Nuclei (%) [6]: 20%
Population Healthy Nuclei (%) [6]: 69%
Population Membrane Permeable-Phenotype (%) [6]: 7%
Population Mitochondria Different-Phenotype (%) [6]: 5%
Population Mitotic Cells (%) [6]: 13%
Population Tubulin-Different-Phenotype (%) [6]: 4%
Total Cell Count [6]: 156
Population Apoptotic (%) [7]: 82%
Population Fragmented Nuclei (%) [7]: 22%
Population Healthy Nuclei (%) [7]: 64%
Population Hoechst High Intensity Objects (%) [7]: 4%
Population Membrane Permeable-Phenotype (%) [7]: 6%
Population Mitochondria Different-Phenotype (%) [7]: 3%
Population Mitotic Cells (%) [7]: 17%
Population Normal (%) [7]: 95%
Population Pyknosed Nuclei (%) [7]: 12%
Population Tubulin-Different-Phenotype (%) [7]: 1%
Total Cell Count [7]: 344
Population Apoptotic (%) [8]: 100%
Population Fragmented Nuclei (%) [8]: 15%
Population Healthy Nuclei (%) [8]: 78%
Population Hoechst High Intensity Objects (%) [8]: 1%
Population Membrane Permeable-Phenotype (%) [8]: 12%
Population Mitochondria Different-Phenotype (%) [8]: 13%
Population Mitotic Cells (%) [8]: 0%
Population Normal (%) [8]: 98%
Population Pyknosed Nuclei (%) [8]: 5%
Population Tubulin-Different-Phenotype (%) [8]: 4%
Total Cell Count [8]: 96
Population Apoptotic (%) [9]: 88%
Population Fragmented Nuclei (%) [9]: 15%
Population Healthy Nuclei (%) [9]: 75%
Population Hoechst High Intensity Objects (%) [9]: 2%
Population Membrane Permeable-Phenotype (%) [9]: 6%
Population Mitochondria Different-Phenotype (%) [9]: 3%
Population Mitotic Cells (%) [9]: 11%
Population Normal (%) [9]: 97%
Population Pyknosed Nuclei (%) [9]: 8%
Population Tubulin-Different-Phenotype (%) [9]: 4%
Total Cell Count [9]: 417
Population Apoptotic (%) [10]: 96%
Population Fragmented Nuclei (%) [10]: 20%
Population Healthy Nuclei (%) [10]: 65%
Population Membrane Permeable-Phenotype (%) [10]: 9%
Population Mitochondria Different-Phenotype (%) [10]: 4%
Population Mitotic Cells (%) [10]: 3%
Population Pyknosed Nuclei (%) [10]: 14%
Population Tubulin-Different-Phenotype (%) [10]: 6%
Total Cell Count [10]: 206
Population Apoptotic (%) [11]: 92%
Population Fragmented Nuclei (%) [11]: 18%
Population Healthy Nuclei (%) [11]: 72%
Population Hoechst High Intensity Objects (%) [11]: 3%
Population Membrane Permeable-Phenotype (%) [11]: 8%
Population Mitochondria Different-Phenotype (%) [11]: 3%
Population Mitotic Cells (%) [11]: 7%
Population Normal (%) [11]: 96%
Population Pyknosed Nuclei (%) [11]: 9%
Population Tubulin-Different-Phenotype (%) [11]: 6%
Total Cell Count [11]: 473
Population Apoptotic (%) [12]: 91%
Population Fragmented Nuclei (%) [12]: 26%
Population Healthy Nuclei (%) [12]: 64%
Population Hoechst High Intensity Objects (%) [12]: 2%
Population Membrane Permeable-Phenotype (%) [12]: 5%
Population Mitochondria Different-Phenotype (%) [12]: 7%
Population Mitotic Cells (%) [12]: 8%
Population Normal (%) [12]: 97%
Population Pyknosed Nuclei (%) [12]: 8%
Population Tubulin-Different-Phenotype (%) [12]: 1%
Total Cell Count [12]: 143

CC[C@H]1OC(=O)[C@H](C)[C@@H](O[C@H]2C[C@@](C)(OC)[C@@H](O)[C@H](C)O2)[C@H](C)[C@@H](O[C@@H]2O[C@H](C)C[C@H](N(C)C)[C@H]2O)[C@@]2(C)CC(C)=C(O2)[C@H](C)[C@@H](O)[C@]1(C)O
Population Apoptotic (%) [1]: 50%
Population Fragmented Nuclei (%) [1]: 19%
Population Healthy Nuclei (%) [1]: 63%
Population Hoechst High Intensity Objects (%) [1]: 3%
Population Membrane Permeable-Phenotype (%) [1]: 33%
Population Mitochondria Different-Phenotype (%) [1]: 23%
Population Mitotic Cells (%) [1]: 50%
Population Normal (%) [1]: 96%
Population Pyknosed Nuclei (%) [1]: 17%
Population Tubulin-Different-Phenotype (%) [1]: 25%
Total Cell Count [1]: 226
Population Apoptotic (%) [2]: 84%
Population Fragmented Nuclei (%) [2]: 23%
Population Healthy Nuclei (%) [2]: 62%
Population Hoechst High Intensity Objects (%) [2]: 1%
Population Membrane Permeable-Phenotype (%) [2]: 21%
Population Mitochondria Different-Phenotype (%) [2]: 14%
Population Mitotic Cells (%) [2]: 15%
Population Normal (%) [2]: 98%
Population Pyknosed Nuclei (%) [2]: 14%
Population Tubulin-Different-Phenotype (%) [2]: 14%
Total Cell Count [2]: 91
Population Apoptotic (%) [3]: 65%
Population Fragmented Nuclei (%) [3]: 34%
Population Healthy Nuclei (%) [3]: 40%
Population Hoechst High Intensity Objects (%) [3]: 7%
Population Membrane Permeable-Phenotype (%) [3]: 82%
Population Mitochondria Different-Phenotype (%) [3]: 63%
Population Mitotic Cells (%) [3]: 34%
Population Normal (%) [3]: 92%
Population Pyknosed Nuclei (%) [3]: 25%
Population Tubulin-Different-Phenotype (%) [3]: 89%
Total Cell Count [3]: 223
Population Apoptotic (%) [4]: 73%
Population Fragmented Nuclei (%) [4]: 21%
Population Healthy Nuclei (%) [4]: 47%
Population Hoechst High Intensity Objects (%) [4]: 4%
Population Membrane Permeable-Phenotype (%) [4]: 72%
Population Mitochondria Different-Phenotype (%) [4]: 81%
Population Mitotic Cells (%) [4]: 26%
Population Normal (%) [4]: 95%
Population Pyknosed Nuclei (%) [4]: 31%
Population Tubulin-Different-Phenotype (%) [4]: 96%
Total Cell Count [4]: 128
Population Apoptotic (%) [5]: 65%
Population Fragmented Nuclei (%) [5]: 20%
Population Healthy Nuclei (%) [5]: 63%
Population Hoechst High Intensity Objects (%) [5]: 4%
Population Membrane Permeable-Phenotype (%) [5]: 20%
Population Mitochondria Different-Phenotype (%) [5]: 15%
Population Mitotic Cells (%) [5]: 35%
Population Normal (%) [5]: 95%
Population Pyknosed Nuclei (%) [5]: 16%
Population Tubulin-Different-Phenotype (%) [5]: 17%
Total Cell Count [5]: 256
Population Apoptotic (%) [6]: 72%
Population Fragmented Nuclei (%) [6]: 19%
Population Healthy Nuclei (%) [6]: 64%
Population Hoechst High Intensity Objects (%) [6]: 5%
Population Membrane Permeable-Phenotype (%) [6]: 14%
Population Mitochondria Different-Phenotype (%) [6]: 14%
Population Mitotic Cells (%) [6]: 27%
Population Normal (%) [6]: 94%
Population Tubulin-Different-Phenotype (%) [6]: 10%
Total Cell Count [6]: 115
Population Apoptotic (%) [7]: 67%
Population Fragmented Nuclei (%) [7]: 33%
Population Healthy Nuclei (%) [7]: 36%
Population Hoechst High Intensity Objects (%) [7]: 5%
Population Membrane Permeable-Phenotype (%) [7]: 56%
Population Mitochondria Different-Phenotype (%) [7]: 65%
Population Mitotic Cells (%) [7]: 32%
Population Normal (%) [7]: 94%
Population Pyknosed Nuclei (%) [7]: 29%
Population Tubulin-Different-Phenotype (%) [7]: 76%
Total Cell Count [7]: 210
Population Apoptotic (%) [8]: 82%
Population Fragmented Nuclei (%) [8]: 24%
Population Healthy Nuclei (%) [8]: 45%
Population Hoechst High Intensity Objects (%) [8]: 4%
Population Membrane Permeable-Phenotype (%) [8]: 75%
Population Mitochondria Different-Phenotype (%) [8]: 86%
Population Mitotic Cells (%) [8]: 17%
Population Normal (%) [8]: 95%
Population Pyknosed Nuclei (%) [8]: 30%
Population Tubulin-Different-Phenotype (%) [8]: 88%
Total Cell Count [8]: 121
Population Apoptotic (%) [9]: 67%
Population Fragmented Nuclei (%) [9]: 19%
Population Healthy Nuclei (%) [9]: 54%
Population Hoechst High Intensity Objects (%) [9]: 9%
Population Membrane Permeable-Phenotype (%) [9]: 13%
Population Mitochondria Different-Phenotype (%) [9]: 8%
Population Mitotic Cells (%) [9]: 32%
Population Normal (%) [9]: 91%
Population Pyknosed Nuclei (%) [9]: 26%
Population Tubulin-Different-Phenotype (%) [9]: 11%
Total Cell Count [9]: 300
Population Apoptotic (%) [10]: 78%
Population Fragmented Nuclei (%) [10]: 32%
Population Healthy Nuclei (%) [10]: 58%
Population Hoechst High Intensity Objects (%) [10]: 2%
Population Membrane Permeable-Phenotype (%) [10]: 12%
Population Mitochondria Different-Phenotype (%) [10]: 12%
Population Mitotic Cells (%) [10]: 21%
Population Normal (%) [10]: 97%
Population Pyknosed Nuclei (%) [10]: 9%
Population Tubulin-Different-Phenotype (%) [10]: 7%
Total Cell Count [10]: 147
Population Apoptotic (%) [11]: 85%
Population Fragmented Nuclei (%) [11]: 37%
Population Healthy Nuclei (%) [11]: 31%
Population Hoechst High Intensity Objects (%) [11]: 7%
Population Membrane Permeable-Phenotype (%) [11]: 58%
Population Mitochondria Different-Phenotype (%) [11]: 55%
Population Mitotic Cells (%) [11]: 14%
Population Normal (%) [11]: 92%
Population Pyknosed Nuclei (%) [11]: 31%
Population Tubulin-Different-Phenotype (%) [11]: 63%
Total Cell Count [11]: 236
Population Apoptotic (%) [12]: 83%
Population Fragmented Nuclei (%) [12]: 20%
Population Healthy Nuclei (%) [12]: 42%
Population Hoechst High Intensity Objects (%) [12]: 9%
Population Membrane Permeable-Phenotype (%) [12]: 62%
Population Mitochondria Different-Phenotype (%) [12]: 81%
Population Mitotic Cells (%) [12]: 16%
Population Normal (%) [12]: 90%
Population Pyknosed Nuclei (%) [12]: 36%
Population Tubulin-Different-Phenotype (%) [12]: 88%
Total Cell Count [12]: 112
